Active and inactive are the calls of the source. The calls are words filed in the database; no cut-off is given here.
Assays:
[1] = AUC (0 to 24 hrs) in Wistar rat at 3 mg/kg, po by LC-MS/MS analysis; assay type: ADME, organism-based; parameters: dose 3 mg/kg, time < 24 hr, route oral; settings: in vivo
How it was run: (§1)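 Fasted male Wistar rats; compound in water for injection, given i.v. (2 mL/kg) or p.o. (10 mL/kg). Plasma exposure measured as AUC0-24hr.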

[2] = target: Voltage-gated inwardly rectifying potassium channel KCNH2 (Homo sapiens, UniProt Q12809); experiment: Inhibition of human ERG expressed in HEK293 cells by whole-cell patch clamp assay; assay type: cell-based
Voltage-gated inwardly rectifying potassium channel KCNH2, sequence (Q12809 whole entry): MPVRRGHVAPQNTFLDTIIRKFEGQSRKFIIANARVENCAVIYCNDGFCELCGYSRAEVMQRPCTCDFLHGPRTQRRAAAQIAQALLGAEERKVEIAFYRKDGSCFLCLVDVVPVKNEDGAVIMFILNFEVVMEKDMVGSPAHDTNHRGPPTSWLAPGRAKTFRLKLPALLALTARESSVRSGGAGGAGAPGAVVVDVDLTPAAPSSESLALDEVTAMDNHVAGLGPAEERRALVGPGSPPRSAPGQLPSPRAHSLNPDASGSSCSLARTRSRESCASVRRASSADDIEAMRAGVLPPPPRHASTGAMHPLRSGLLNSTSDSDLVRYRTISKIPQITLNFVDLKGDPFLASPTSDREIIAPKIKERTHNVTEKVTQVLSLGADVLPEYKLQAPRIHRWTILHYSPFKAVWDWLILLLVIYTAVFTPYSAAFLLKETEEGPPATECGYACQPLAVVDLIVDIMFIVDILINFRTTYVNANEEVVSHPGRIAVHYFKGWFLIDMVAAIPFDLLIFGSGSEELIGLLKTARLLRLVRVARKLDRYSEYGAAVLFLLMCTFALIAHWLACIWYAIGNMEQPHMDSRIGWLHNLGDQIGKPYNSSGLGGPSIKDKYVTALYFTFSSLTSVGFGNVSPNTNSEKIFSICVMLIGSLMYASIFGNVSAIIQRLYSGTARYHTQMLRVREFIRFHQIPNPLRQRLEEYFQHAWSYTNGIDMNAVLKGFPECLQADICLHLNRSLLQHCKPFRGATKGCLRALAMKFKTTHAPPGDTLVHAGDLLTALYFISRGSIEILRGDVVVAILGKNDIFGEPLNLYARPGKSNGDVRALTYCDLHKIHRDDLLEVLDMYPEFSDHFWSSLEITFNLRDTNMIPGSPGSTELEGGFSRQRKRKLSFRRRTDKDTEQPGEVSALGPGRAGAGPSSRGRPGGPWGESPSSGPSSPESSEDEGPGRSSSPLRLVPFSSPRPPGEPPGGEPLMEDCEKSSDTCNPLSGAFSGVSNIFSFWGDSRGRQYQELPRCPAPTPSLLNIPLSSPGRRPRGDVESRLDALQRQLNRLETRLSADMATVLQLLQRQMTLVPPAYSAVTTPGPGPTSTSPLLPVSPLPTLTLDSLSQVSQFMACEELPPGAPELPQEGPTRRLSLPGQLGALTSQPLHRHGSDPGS

Cytochrome P450 3A4 = Cytochrome P450 3A4 (Homo sapiens, UniProt P08684); experiment: Inhibition of CYP3A4 in human liver microsomes using midazolam as substrate after 2 mins by LC-MS/MS analysis; assay type: ADME
Cytochrome P450 3A4, sequence (P08684 whole entry): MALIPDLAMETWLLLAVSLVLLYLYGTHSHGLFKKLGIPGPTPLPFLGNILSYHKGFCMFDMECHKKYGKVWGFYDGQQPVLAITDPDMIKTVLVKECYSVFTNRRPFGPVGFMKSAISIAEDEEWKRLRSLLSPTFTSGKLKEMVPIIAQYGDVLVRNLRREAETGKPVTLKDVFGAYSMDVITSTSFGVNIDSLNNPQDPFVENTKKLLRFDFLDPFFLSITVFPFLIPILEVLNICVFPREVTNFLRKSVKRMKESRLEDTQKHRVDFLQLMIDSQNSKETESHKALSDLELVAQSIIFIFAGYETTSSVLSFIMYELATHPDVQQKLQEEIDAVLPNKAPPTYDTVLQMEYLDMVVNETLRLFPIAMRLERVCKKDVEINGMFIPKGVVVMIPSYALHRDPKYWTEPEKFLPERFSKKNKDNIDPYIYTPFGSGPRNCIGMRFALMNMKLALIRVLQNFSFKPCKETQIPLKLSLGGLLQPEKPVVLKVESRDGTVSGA

[3] = Mutagenicity in Salmonella typhimurium TA1535 in absence of metabolic activation by Ames test; assay type: toxicity; settings: salmonella enterica subsp. enterica serovar typhimurium
[4] = Lipophilicity, log D of the compound at pH 7.4; assay type: physicochemical; settings: buffer
[5] = Partition coefficient, log P of the compound; assay type: physicochemical; settings: octanol/water
[6] = Apparent permeability across basolateral to apical side in human Caco2 cells at 10 uM; assay type: ADME, cell-based; settings: Caco-2
How it was run: (§2)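 Caco-2 monolayers; bidirectional permeability measured at 10 µM, with and without the P-gp inhibitor verapamil.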

[7] = Apparent permeability across apical to basolateral side in human Caco2 cells at 10 uM; assay type: ADME, cell-based; settings: Caco-2; how it was run: as §2
Cytochrome P450 2B6 = target: T1, Cytochrome P450 2B6 (Homo sapiens, UniProt P20813); experiment: Inhibition of CYP2B6 (unknown origin); assay type: ADME
T1 sequence (P20813 whole entry): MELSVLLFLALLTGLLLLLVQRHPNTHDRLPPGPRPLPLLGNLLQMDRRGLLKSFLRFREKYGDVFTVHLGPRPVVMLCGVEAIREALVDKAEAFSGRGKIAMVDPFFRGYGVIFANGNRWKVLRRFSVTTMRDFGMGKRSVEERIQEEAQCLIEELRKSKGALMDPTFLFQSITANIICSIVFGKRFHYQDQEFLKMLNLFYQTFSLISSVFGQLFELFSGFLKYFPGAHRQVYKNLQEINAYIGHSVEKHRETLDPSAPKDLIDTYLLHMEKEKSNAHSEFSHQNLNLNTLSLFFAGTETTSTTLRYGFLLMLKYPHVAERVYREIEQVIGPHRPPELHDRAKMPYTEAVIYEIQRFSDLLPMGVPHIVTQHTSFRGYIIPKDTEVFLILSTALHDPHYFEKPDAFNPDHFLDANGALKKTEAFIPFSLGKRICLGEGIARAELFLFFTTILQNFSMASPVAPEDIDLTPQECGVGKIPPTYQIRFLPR

Rattus norvegicus [8] = experiment: Effect on striatal dopamine levels in Wistar rat at 100 mg/kg, po by microdialysis; assay type: ADME, organism-based; settings: in vivo
Cytochrome P450 2D6 = Cytochrome P450 2D6 (Homo sapiens, UniProt P10635); experiment: Inhibition of CYP2D6 in human liver microsomes using dextromethorphan as substrate after 12 mins in presence of NADPH by LC-MS/MS analysis; assay type: ADME
Cytochrome P450 2D6, sequence (P10635 whole entry): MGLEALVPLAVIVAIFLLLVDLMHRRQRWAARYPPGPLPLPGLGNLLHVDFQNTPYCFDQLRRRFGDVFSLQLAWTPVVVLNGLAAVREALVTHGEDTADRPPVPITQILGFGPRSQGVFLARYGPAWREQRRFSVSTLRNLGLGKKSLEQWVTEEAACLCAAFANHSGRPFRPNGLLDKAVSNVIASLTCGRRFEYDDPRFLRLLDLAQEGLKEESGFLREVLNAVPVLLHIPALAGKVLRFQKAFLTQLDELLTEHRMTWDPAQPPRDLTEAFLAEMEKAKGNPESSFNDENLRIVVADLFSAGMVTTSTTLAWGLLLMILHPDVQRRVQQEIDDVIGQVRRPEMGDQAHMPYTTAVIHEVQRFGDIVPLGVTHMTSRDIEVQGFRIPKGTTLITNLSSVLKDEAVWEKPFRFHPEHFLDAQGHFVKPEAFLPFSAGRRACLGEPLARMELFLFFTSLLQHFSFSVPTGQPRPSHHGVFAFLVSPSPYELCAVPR

PBL = experiment: Clastogenic activity in human peripheral blood lymphocytes by chromosomal aberration test; assay type: toxicity, cell-based
[9] = Metabolic stability in dog liver microsomes in presence of NADPH after 30 mins by LC-MS/MS analysis; assay type: ADME, Canis lupus familiaris, Microsome; settings: read-out: Stability
[10] = Mutagenicity in Salmonella typhimurium TA98 in presence of metabolic activation by Ames test; assay type: toxicity; settings: salmonella enterica subsp. enterica serovar typhimurium
[11] = Metabolic stability in rat liver microsomes in presence of NADPH after 30 mins by LC-MS/MS analysis; assay type: ADME, Microsome; settings: read-out: Stability
Rattus norvegicus [12] = experiment: In vivo inverse agonist activity at histamine 3 receptor in rat assessed as inhibition of RAMH-induced dipsogenia at 0.3 to 10 mg/kg, po measured after 3 days; assay type: functional, organism-based
How it was run: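 Male rats were dosed orally with 0.3, 0.5, 0.7, 1, 3 or 10 mg/kg (vehicle 1 mL/kg), then given (R)-α-methylhistamine 2.5 mg/kg s.c. Read-out was water intake (mL), reported as mean ± SEM.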

[13] = Toxicity in dog assessed as effect on blood pressure at 10 to 25 mg/kg, po; assay type: organism-based, Canis lupus familiaris; settings: in vivo
How it was run: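 Male dogs received oral doses of 10, 18 and 25 mg/kg. Body weight, body temperature, blood pressure, heart rate and ECG were monitored.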

[14] = Dissociation constant, pKa2 of the compound by potentiometric titration assay; assay type: physicochemical
[15] = Fraction unbound in human plasma at 1 uM by equilibrium dialysis; assay type: ADME, cell-free
How it was run: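 Rapid equilibrium dialysis of fresh rat, dog or human plasma at a compound concentration of 1.0 µM. Unbound fraction reported as a percentage.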

[16] = AUC (0 to 24 hrs) in Wistar rat at 1 mg/kg, iv by LC-MS/MS analysis; assay type: ADME, organism-based; parameters: time < 24 hr, dose 1 mg/kg, route intravenous; settings: Wistar, in vivo; how it was run: as §1
[17] = Mutagenicity in Salmonella typhimurium TA1537 in absence of metabolic activation by Ames test; assay type: toxicity; settings: salmonella enterica subsp. enterica serovar typhimurium
[18] = Dissociation constant, pKa1 of the compound by potentiometric titration assay; assay type: physicochemical
[19] = Toxicity in Wistar rat assessed as effect on latency to fall at 30 to 100 mg/kg, po by rotarod test; assay type: organism-based; settings: in vivo
How it was run: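 Motor coordination was assessed on the rotarod as latency to fall after oral doses of 30 and 100 mg/kg.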

[20] = Mutagenicity in Salmonella typhimurium TA1537 in presence of metabolic activation by Ames test; assay type: toxicity; settings: salmonella enterica subsp. enterica serovar typhimurium
[21] = Metabolic stability in rat hepatocytes after 30 mins by LC-MS/MS analysis; assay type: ADME, cell-based, Hepatocyte; settings: read-out: Stability
Rattus norvegicus [22] = experiment: Induction of wake promoting activity in orexin-B-saporin lesioned Wistar rat assessed as decrease in number of direct REM sleep onset episodes at 10 to 30 mg/kg, po dosed 15 mins before start of dark phase; assay type: functional, organism-based
How it was run: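 Rats carried epidural frontal-cortex EEG screws, nuchal EMG leads, and bilateral lateral hypothalamic orexin-B-saporin (490 ng/0.8 µl). After at least 3 weeks' recovery, they were dosed 15 min before lights-off in a crossover design with a 1-week washout. Wake, NREM and REM time was totalled over 3 h. DREM was scored as REM after ≥60 s wake. Dunnett's test was used.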

[23] = Metabolic stability in monkey liver microsomes in presence of NADPH after 30 mins by LC-MS/MS analysis; assay type: ADME, Macaca mulatta, Microsome; settings: rhesus monkey, read-out: Stability

`Cl.Cl.O=C(CN1CCOCC1)Nc1ccc(OC2CCN(C3CCC3)CC2)cc1` showed an AUC(0-t) at 24 h [1] of 626 ng·h/mL, an IC50 [2] of over 10 µM and an IC50 (Cytochrome P450 3A4) of over 45 µM. The Activity [3] was “Non-Toxic”, the logD [4] was 0.4 and the logP [5] was 2.2. The Papp B→A at 10 µM [6] was 30.8 ×10⁻⁶ cm/s, the Papp A→B at 10 µM [7] was 30.8 ×10⁻⁶ cm/s and the IC50 (Cytochrome P450 2B6) was over 45 µM. The Activity (Rattus norvegicus [8]) was “Non-Toxic”, the IC50 (Cytochrome P450 2D6) was over 45 µM and the Activity (PBL) was “Non-Toxic”. The remaining at 0.5 h [9] was 13%, the Activity [10] was “Non-Toxic” and the remaining at 0.5 h [11] was 27%. The inhibition (Rattus norvegicus [12]) was “Active”, the Activity [13] was “Non-Toxic” and the pKa [14] was 4.9. For the same compound, the fraction unbound at 1 µM [15] was 0.7, the AUC(0-t) at 24 h [16] was 263 ng·h/mL and the Activity [17] was “Non-Toxic”. For the same compound, the pKa [18] was 8.5, the Activity [19] was “Non-Toxic” and the Activity [20] was “Non-Toxic”. For the same compound, the remaining at 0.5 h [21] was 37%, the Activity (Rattus norvegicus [22]) was “Active” and the remaining at 0.5 h [23] was 35%.
